Assay results taken from ChEMBL document CHEMBL2413044, “Synthesis and biological evaluation of potential threonine synthase inhibitors: Rhizocticin A and Plumbemycin A” (Bioorg Med Chem, 2013).
The source made the active and inactive calls.

Key:
Type in all cases: functional, organism-based
Escherichia coli [1] = assay: Antibacterial activity against Escherichia coli 2 to 10 ug/L after 24 hrs by Stephenson-Wetham medium disc diffusion method
Method in brief: (§1)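 Agar diffusion. Sterile 6 mm paper disks carrying different amounts of compound were placed on Stephenson–Wetham agar (20 g/L agar) pre-seeded with the indicator bacterium. Amounts matched those of the liquid test. After 24 h at 37 °C, the diameter of the growth-inhibition zone was measured.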

Pseudomonas aeruginosa [2] = assay: Antibacterial activity against Pseudomonas aeruginosa 2 to 10 ug/L after 24 hrs by Stephenson-Wetham medium disc diffusion method; method in brief: as §1
Escherichia coli [3] = assay: Antibacterial activity against Escherichia coli 2 to 10 ug/L after 24 hrs by microdilution method
Listeria innocua [4] = assay: Antibacterial activity against Listeria innocua 2 to 10 ug/L after 24 hrs by microdilution method
Pseudomonas aeruginosa [5] = assay: Antibacterial activity against Pseudomonas aeruginosa 2 to 10 ug/L after 24 hrs by microdilution method
Bacillus subtilis [6] = assay: Antibacterial activity against Bacillus subtilis 2 to 10 ug/L after 24 hrs by Stephenson-Wetham medium disc diffusion method in absence of amino acids; method in brief: as §1
Pseudomonas aeruginosa [7] = assay: Antibacterial activity against Pseudomonas aeruginosa 2 to 10 ug/L after 24 hrs by Stephenson-Wetham medium disc diffusion method in absence of amino acids; method in brief: as §1
Listeria innocua [8] = assay: Antibacterial activity against Listeria innocua 2 to 10 ug/L after 24 hrs by Stephenson-Wetham medium disc diffusion method in absence of amino acids; method in brief: as §1
Bacillus subtilis [9] = assay: Antibacterial activity against Bacillus subtilis 2 to 10 ug/L after 24 hrs by microdilution method
Listeria innocua [10] = assay: Antibacterial activity against Listeria innocua 2 to 10 ug/L after 24 hrs by Stephenson-Wetham medium disc diffusion method; method in brief: as §1
Escherichia coli [11] = assay: Antibacterial activity against Escherichia coli 2 to 10 ug/L after 24 hrs by Stephenson-Wetham medium disc diffusion method in absence of amino acids; method in brief: as §1
Bacillus subtilis [12] = assay: Antibacterial activity against Bacillus subtilis 2 to 10 ug/L after 24 hrs by Stephenson-Wetham medium disc diffusion method; method in brief: as §1
Nakaseomyces glabratus [13] = assay: Antifungal activity against Candida glabrata at 3.5 to 1050 ug/L after 24 hrs by malt extract medium disc diffusion method
Method in brief: (§2)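 Disk diffusion on yeast-seeded agar plates (20 g/L agar added), either malt extract medium or YNB without amino acids. Sterile 6 mm paper disks held varying amounts of compound, matching the liquid-assay concentrations. The growth-inhibition zone diameter was measured after 24 h at 28 °C.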

Saccharomyces cerevisiae [14] = assay: Antifungal activity against Saccharomyces cerevisiae at 3.5 to 1050 ug/L after 24 hrs by YNB medium disc diffusion method in absence of amino acids; method in brief: as §2
Nakaseomyces glabratus [15] = assay: Antifungal activity against Candida glabrata at 3.5 to 1050 ug/L after 24 hrs by microdilution method
Method in brief: (§3)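 Yeast microdilution in 24-well plates. Wells were seeded at OD600 0.1 and grown aerobically with the compound (range as in the assay line) for 24 h at 28 °C with agitation. Growth was read as OD600. Runs were in triplicate in YPD, malt extract (20 g/L), RPMI 1640, and YNB without amino acids.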

Saccharomyces cerevisiae [16] = assay: Antifungal activity against Saccharomyces cerevisiae at 3.5 to 1050 ug/L after 24 hrs by malt extract medium disc diffusion method; method in brief: as §2
Saccharomyces cerevisiae [17] = assay: Antifungal activity against Saccharomyces cerevisiae at 3.5 to 1050 ug/L after 24 hrs by microdilution method; method in brief: as §3
Nakaseomyces glabratus [18] = assay: Antifungal activity against Candida glabrata at 3.5 to 1050 ug/L after 24 hrs by YNB medium disc diffusion method in absence of amino acids; method in brief: as §2
Candida albicans [19] = assay: Antifungal activity against Candida albicans at 3.5 to 1050 ug/L after 24 hrs by malt extract medium disc diffusion method; method in brief: as §2
Candida albicans [20] = assay: Antifungal activity against Candida albicans at 3.5 to 1050 ug/L after 24 hrs by YNB medium disc diffusion method in absence of amino acids; method in brief: as §2
Candida albicans [21] = assay: Antifungal activity against Candida albicans at 3.5 to 1050 ug/L after 24 hrs by microdilution method; method in brief: as §3

Measured: Activity

C[C@H](N)C(=O)N[C@@H](CC(=O)O)C(=O)N[C@@H](/C=C\CP(=O)(O)O)C(=O)O
not listed: Nakaseomyces glabratus [13] | Saccharomyces cerevisiae [14] | Nakaseomyces glabratus [15] | Saccharomyces cerevisiae [16] | Saccharomyces cerevisiae [17] | Nakaseomyces glabratus [18] | Candida albicans [19] | Candida albicans [20] | Candida albicans [21]
inactive: all other assays above

N=C(N)NCCC[C@H](N)C(=O)N[C@@H](/C=C\CP(=O)(O)O)C(=O)O
inactive: Nakaseomyces glabratus [13] | Saccharomyces cerevisiae [14] | Nakaseomyces glabratus [15] | Saccharomyces cerevisiae [16] | Saccharomyces cerevisiae [17] | Nakaseomyces glabratus [18] | Candida albicans [19] | Candida albicans [20] | Candida albicans [21]
